Laboratory results taken from ChEMBL document CHEMBL3124793, “Discovery of spirofused piperazine and diazepane amides as selective histamine-3 antagonists with in vivo efficacy in a mouse model of cognition” (J Med Chem, 2014).
Active and inactive are the calls of the source.

Legend:
[1] = Half life in rat at 2.4 umol/kg, iv; type: ADME, organism-based; details: in vivo
Procedure, shortened: (§1)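 IV dosing in male fasted rats, doses in μmol/kg; mean Vss, half-life and clearance derived; number of rats per compound reported.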

[2] = molecular target: Sodium-dependent noradrenaline transporter (Homo sapiens) (UniProt P23975); test: Activity at NET (unknown origin) at 10 uM relative to control
Sodium-dependent noradrenaline transporter (Homo sapiens), sequence (P23975 whole entry): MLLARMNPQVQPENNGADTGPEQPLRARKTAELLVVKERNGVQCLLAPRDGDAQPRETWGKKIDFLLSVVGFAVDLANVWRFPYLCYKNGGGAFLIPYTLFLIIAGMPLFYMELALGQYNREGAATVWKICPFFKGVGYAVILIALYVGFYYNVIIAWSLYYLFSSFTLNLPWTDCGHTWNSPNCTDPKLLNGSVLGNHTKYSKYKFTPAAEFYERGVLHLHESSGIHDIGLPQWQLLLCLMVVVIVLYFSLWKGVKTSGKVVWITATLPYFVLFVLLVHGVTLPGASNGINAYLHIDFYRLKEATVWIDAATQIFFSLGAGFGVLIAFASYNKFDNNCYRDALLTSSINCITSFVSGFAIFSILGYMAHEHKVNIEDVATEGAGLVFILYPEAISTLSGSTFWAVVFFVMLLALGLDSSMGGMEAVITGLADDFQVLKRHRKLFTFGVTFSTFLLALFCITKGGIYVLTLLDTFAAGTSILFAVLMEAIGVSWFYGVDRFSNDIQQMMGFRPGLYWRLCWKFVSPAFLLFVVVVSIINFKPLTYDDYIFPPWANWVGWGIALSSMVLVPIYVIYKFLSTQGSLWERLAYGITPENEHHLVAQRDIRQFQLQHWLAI
Procedure, shortened: (§2)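 Single-concentration binding at 10 μM against a panel of off-targets, run by an outside testing laboratory; activity judged against each assay's defined criteria.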

[3] = molecular target: Adenosine receptor A2a (Homo sapiens) (UniProt P29274); test: Activity at adenosine A2a receptor (unknown origin) at 10 uM relative to control; procedure, shortened: as §2
Adenosine receptor A2a (Homo sapiens), sequence (P29274 whole entry): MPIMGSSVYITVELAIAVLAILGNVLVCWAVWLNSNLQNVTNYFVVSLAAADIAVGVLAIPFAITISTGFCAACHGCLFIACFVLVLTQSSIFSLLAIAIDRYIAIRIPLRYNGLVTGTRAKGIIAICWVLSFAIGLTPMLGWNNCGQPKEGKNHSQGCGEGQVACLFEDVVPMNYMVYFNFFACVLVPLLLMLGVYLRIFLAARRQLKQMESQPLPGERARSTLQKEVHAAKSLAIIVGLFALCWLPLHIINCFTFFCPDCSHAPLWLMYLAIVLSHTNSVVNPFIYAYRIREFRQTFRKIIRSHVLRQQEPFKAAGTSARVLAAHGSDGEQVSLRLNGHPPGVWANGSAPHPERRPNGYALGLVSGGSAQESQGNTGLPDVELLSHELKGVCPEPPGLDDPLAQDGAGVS

[4] = Intrinsic clearance in rat liver microsomes; type: ADME; details: read-out: CLH
[5] = molecular target: Histamine H1 receptor (Homo sapiens) (UniProt P35367); test: Activity at histamine H1 receptor (unknown origin) at 10 uM relative to control; procedure, shortened: as §2
Histamine H1 receptor (Homo sapiens), sequence (P35367 whole entry): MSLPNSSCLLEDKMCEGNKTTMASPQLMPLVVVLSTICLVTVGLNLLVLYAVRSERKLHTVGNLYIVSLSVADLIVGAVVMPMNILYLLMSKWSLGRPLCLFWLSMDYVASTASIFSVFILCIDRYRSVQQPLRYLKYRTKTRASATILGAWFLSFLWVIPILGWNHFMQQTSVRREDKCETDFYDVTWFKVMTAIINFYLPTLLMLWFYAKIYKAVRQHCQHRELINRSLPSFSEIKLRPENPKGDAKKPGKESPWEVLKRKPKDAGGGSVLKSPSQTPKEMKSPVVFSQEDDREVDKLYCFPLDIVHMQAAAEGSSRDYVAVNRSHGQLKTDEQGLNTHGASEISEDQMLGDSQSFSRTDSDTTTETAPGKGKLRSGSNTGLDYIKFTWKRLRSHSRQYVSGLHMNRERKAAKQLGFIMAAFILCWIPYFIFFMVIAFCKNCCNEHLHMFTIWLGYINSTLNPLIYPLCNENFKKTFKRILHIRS

[6] = molecular target: T1, 5-hydroxytryptamine receptor 1A (Homo sapiens) (UniProt P08908); test: Activity at 5-HT1A receptor (unknown origin) at 10 uM relative to control; procedure, shortened: as §2
T1 sequence (whole entry): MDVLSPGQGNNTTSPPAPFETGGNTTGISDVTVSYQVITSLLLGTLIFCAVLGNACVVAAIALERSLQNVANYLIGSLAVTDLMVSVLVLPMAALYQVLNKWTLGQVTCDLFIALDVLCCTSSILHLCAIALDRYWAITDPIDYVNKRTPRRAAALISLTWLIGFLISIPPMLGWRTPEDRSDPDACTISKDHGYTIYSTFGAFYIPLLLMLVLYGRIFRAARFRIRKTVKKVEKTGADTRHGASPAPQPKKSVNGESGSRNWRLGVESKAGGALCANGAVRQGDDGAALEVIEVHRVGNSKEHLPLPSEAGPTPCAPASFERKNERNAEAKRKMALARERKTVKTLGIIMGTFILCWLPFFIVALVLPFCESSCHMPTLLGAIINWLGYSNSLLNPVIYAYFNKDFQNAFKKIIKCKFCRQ

[7] = molecular target: Phosphodiesterase 4 (Homo sapiens) (UniProt P27815+Q08499+Q07343+Q08493); test: Activity at PDE4 (unknown origin) at 10 uM relative to control; type: protein assay; procedure, shortened: as §2
Histamine H3 receptor [8] = molecular target: T2, Histamine H3 receptor (Homo sapiens, UniProt Q9Y5N1); test: Antagonist activity at human histamine H3 receptor long form expressed in CHOK1 cells assessed as inhibition of R-alpha-methylhistamine-induced [35S]GTPgammaS binding after 3 hrs by scintillation proximity assay; type: functional, cell-based, CHO-K1
T2 sequence (Q9Y5N1 whole entry): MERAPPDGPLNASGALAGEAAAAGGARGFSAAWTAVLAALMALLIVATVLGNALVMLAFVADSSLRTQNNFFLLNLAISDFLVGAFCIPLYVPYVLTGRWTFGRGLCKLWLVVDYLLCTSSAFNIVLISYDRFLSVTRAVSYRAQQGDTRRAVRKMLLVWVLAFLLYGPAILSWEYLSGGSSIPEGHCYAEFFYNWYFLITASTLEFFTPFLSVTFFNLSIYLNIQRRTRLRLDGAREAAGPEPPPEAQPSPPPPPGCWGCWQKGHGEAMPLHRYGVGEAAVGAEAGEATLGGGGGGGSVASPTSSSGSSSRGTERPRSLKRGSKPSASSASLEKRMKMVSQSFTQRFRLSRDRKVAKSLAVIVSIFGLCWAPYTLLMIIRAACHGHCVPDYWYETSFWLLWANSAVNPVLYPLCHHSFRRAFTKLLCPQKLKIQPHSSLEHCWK
Procedure, shortened: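 Membranes from CHO-K1 cells stably expressing human H3R long form (445 aa) incubated 3 h with test compound, 25 nM R-α-methylhistamine, 10 μM GDP, 0.2 nM [35S]GTPγS and WGA PVT SPA beads; bead-bound [35S]GTPγS counted by scintillation. Average of n > 2, standard error <20%.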

Homo sapiens [9] = organism: Homo sapiens; test: Activity at nicotinic acetylcholine receptor (unknown origin) at 10 uM relative to control; procedure, shortened: as §2
[10] = molecular target: D(2) dopamine receptor (Homo sapiens) (UniProt P14416); test: Activity at dopamine D2 receptor (unknown origin) at 10 uM relative to control; procedure, shortened: as §2
D(2) dopamine receptor (Homo sapiens), sequence (P14416 whole entry): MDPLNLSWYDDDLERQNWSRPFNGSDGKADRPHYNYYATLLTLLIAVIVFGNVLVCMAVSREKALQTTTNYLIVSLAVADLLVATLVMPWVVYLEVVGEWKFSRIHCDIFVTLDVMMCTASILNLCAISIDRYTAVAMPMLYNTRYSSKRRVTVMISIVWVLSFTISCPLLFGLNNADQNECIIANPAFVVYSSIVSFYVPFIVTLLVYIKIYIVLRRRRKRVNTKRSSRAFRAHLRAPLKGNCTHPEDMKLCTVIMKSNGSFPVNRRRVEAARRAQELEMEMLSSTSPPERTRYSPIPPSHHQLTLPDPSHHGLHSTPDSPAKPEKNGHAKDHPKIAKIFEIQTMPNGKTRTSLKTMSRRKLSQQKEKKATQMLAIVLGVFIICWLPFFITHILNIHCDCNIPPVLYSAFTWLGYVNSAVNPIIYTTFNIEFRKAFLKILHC

[11] = Equilibrium solubility of the compound at pH 7.4; type: physicochemical; details: buffer
Homo sapiens [12] = organism: Homo sapiens; test: Activity at GABA receptor (unknown origin) at 10 uM relative to control; procedure, shortened: as §2
[13] = molecular target: T3, Muscarinic acetylcholine receptor M2 (Homo sapiens) (UniProt P08172); test: Activity at muscarinic M2 receptor (unknown origin) at 10 uM relative to control; procedure, shortened: as §2
T3 sequence (whole entry): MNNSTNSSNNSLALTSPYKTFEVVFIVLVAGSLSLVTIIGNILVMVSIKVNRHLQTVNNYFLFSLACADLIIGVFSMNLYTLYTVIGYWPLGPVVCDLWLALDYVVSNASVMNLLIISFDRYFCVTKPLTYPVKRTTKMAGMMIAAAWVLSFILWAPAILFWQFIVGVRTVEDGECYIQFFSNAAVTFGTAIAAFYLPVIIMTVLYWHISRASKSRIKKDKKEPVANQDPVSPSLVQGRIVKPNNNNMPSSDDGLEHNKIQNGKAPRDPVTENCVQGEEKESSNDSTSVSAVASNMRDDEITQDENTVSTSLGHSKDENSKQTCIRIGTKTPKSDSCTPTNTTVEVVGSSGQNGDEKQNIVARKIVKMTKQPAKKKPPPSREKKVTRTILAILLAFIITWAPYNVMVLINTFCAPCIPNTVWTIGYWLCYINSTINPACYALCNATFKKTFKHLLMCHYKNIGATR

[14] = Percentage unbound in human plasma; type: ADME, cell-free
Procedure, shortened: (§3)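 Plasma protein binding in human or rat plasma, expressed as percent free.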

[15] = Intrinsic clearance in human liver microsomes; type: ADME; details: read-out: CLH
Procedure, shortened: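 Human liver microsomal clearance, expressed as μL/min/mg.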

Rattus norvegicus [16] = test: […] clearance in rat at 2.4 umol/kg, iv; type: ADME, organism-based; details: in vivo; procedure, shortened: as §1
[17] = molecular target: Histamine H4 receptor (Homo sapiens) (UniProt Q9H3N8); test: Activity at histamine H4 receptor (unknown origin) at 10 uM relative to control; procedure, shortened: as §2
Histamine H4 receptor (Homo sapiens), sequence (Q9H3N8 whole entry): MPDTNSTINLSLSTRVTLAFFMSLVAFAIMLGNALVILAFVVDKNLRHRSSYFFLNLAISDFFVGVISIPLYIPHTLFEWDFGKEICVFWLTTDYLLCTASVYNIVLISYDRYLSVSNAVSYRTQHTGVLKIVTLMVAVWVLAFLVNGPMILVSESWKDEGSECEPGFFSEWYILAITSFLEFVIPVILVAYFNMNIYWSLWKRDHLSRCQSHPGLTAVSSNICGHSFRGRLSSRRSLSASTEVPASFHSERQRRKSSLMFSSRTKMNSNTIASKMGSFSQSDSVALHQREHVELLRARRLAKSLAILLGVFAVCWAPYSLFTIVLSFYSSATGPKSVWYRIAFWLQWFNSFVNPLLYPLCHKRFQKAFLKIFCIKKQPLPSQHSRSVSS

[18] = Volume of distribution at steady state in rat at 2.4 umol/kg, iv; type: ADME, organism-based; details: in vivo, read-out: Vdss; procedure, shortened: as §1
[19] = Apparent permeability from apical to basolateral side in MDCK cells; type: ADME, cell-based, Canis lupus familiaris; details: dog
Procedure, shortened: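 MDCK monolayers; A-to-B Papp in 1 × 10⁻⁶ cm/s; efflux taken as ratio of A-to-B Papp over B-to-A Papp.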

[20] = Plasma concentration in Sprague-Dawley rat at 3 umol/kg, iv after 1 hr; type: ADME, organism-based
Procedure, shortened: (§4)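 3 μmol/kg IV; plasma, brain and CSF sampled at 1 h, n = 4; brain not corrected for ~2–3% vascular contamination; nonspecific binding during CSF sampling not evaluated; mean with standard deviation.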

[21] = Tmax in Sprague-Dawley rat 3 umol/kg, po; type: ADME, organism-based; details: in vivo
[22] = Oral bioavailability in Sprague-Dawley rat 3 umol/kg; type: ADME, organism-based; details: in vivo
[23] = Drug uptake in Sprague-Dawley rat CSF at 3 umol/kg, iv after 1 hr; type: ADME, organism-based, Cerebrospinal fluid; details: read-out: Drug uptake; procedure, shortened: as §4
Rattus norvegicus [24] = test: […] clearance in rat at 3 umol/kg, iv; type: ADME, organism-based; details: in vivo; procedure, shortened: as §1
Rattus norvegicus [25] = organism: Rattus norvegicus; test: Inhibition of rat sigma-2 receptor at 10 uM relative to control
Procedure, shortened: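 Radioligand binding screen within a 144-receptor secondary pharmacology panel, run at a single 10 μM test concentration. The response is expressed as percent activity. Activity was judged against each assay's own defined criteria.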

[26] = Volume of distribution at steady state in rat at 3 umol/kg, iv; type: ADME, organism-based; details: in vivo, read-out: Vdss
Procedure, shortened: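 Male fasted rats given a single IV dose. Volume of distribution taken as the mean from plasma sampling after the IV dose. Animals per compound: 1 to 7.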

[27] = Cmax in Sprague-Dawley rat 3 umol/kg, po; type: ADME, organism-based; set-up: dose 3 umol/kg, route oral; details: in vivo
[28] = Induction of phospholipidosis in mouse I-13.35 cells by EthD-2 staining-based assay; type: cell-based
[29] = molecular target: Histamine H2 receptor (Homo sapiens) (UniProt P25021); test: Activity at histamine H2 receptor (unknown origin) at 10 uM relative to control; procedure, shortened: as §2
Histamine H2 receptor (Homo sapiens), sequence (P25021 whole entry): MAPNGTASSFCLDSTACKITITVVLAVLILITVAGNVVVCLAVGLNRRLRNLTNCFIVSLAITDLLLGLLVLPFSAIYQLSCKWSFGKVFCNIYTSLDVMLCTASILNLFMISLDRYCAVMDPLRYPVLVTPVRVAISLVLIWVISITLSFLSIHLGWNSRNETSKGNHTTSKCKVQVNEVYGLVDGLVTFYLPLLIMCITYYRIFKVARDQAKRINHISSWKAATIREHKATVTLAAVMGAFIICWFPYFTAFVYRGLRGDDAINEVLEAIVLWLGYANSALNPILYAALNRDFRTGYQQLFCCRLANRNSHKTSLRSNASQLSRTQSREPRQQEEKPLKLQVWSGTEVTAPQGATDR

[30] = Percentage unbound in rat plasma; type: ADME, cell-free; procedure, shortened: as §3
[31] = Apparent half life in Sprague-Dawley rat; type: ADME, organism-based; details: in vivo, read-out: t1/2(app) (converted)
Brain = test: Drug uptake in Sprague-Dawley rat brain at 3 umol/kg, iv after 1 hr; type: ADME, organism-based; details: in vivo; procedure, shortened: as §4
Salmonella typhimurium = test: Genotoxicity in Salmonella typhimurium by Ames test; type: toxicity, organism-based; details: salmonella enterica subsp. enterica serovar typhimurium
[32] = Drug recovery in Sprague-Dawley rat urine at 3 umol/kg, iv after 24 hrs; type: ADME, organism-based; details: read-out: Drug recovery
Mus musculus = test: Cognitive enhancing effect in CF-1 mouse at 1 to 10 mg/kg, sc administered 60 mins prior to acquisition phase by novel object exploration test; type: functional, organism-based
Procedure, shortened: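 Male CF-1 mice given 1, 3 or 10 mg/kg s.c. 60 min before acquisition with two identical objects; one object then swapped for a novel one; mice re-tested 15 min later. Novel/familiar interaction ratio (50% = no preference) from manual scoring; mean ± SD; ANOVA with Newman–Keuls post hoc.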

Histamine H3 receptor [33] = molecular target: T2, Histamine H3 receptor; test: Displacement of [3H]-N-alpha-methylhistamine from human histamine H3 receptor expressed in CHOK1 cells after 1.5 hrs by scintillation proximity assay; type: cell-based, CHO-K1
Procedure, shortened: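 Human H3R-CHO-K1 membranes incubated 1.5 h with test compound and [3H]-N-α-methylhistamine in SPA format; nonspecific binding defined with 10 μM imetit; bead-bound radioligand counted. Average of n > 2, standard error <50%.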

[34] = Octanol-water partition coefficient, log D of the compound by shake flask HPLC analysis; type: physicochemical
Procedure, shortened: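 logD between octanol and water by shake-flask with HPLC analysis.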

[35] = Plasma clearance in Sprague-Dawley rat; type: ADME, organism-based; details: read-out: AUC
[36] = Half life in rat at 3 umol/kg, iv; type: ADME, organism-based; details: in vivo; procedure, shortened: as §1
[37] = Volume of distribution at steady state in rat at 2.1 umol/kg, iv; type: ADME, organism-based; details: in vivo, read-out: Vdss; procedure, shortened: as §1
Rattus norvegicus [38] = test: […] clearance in rat at 2.1 umol/kg, iv; type: ADME, organism-based; details: in vivo; procedure, shortened: as §1
[39] = Half life in rat at 2.1 umol/kg, iv; type: ADME, organism-based; details: in vivo; procedure, shortened: as §1

O=C(C1CC2(CCN(C3CCOCC3)CC2)C1)N1CCN(C2CCC2)CC1
half-life [1]: 14.2 h
Activity [2]: > 10%
Activity [3]: > 10%
microsomal CLint [4]: < 4 µL/min/mg
Activity [5]: > 10%
Activity [6]: > 10%
Activity [7]: > 10%
IC50 (Histamine H3 receptor [8]): 1.9 nM
Activity (Homo sapiens [9]): > 10%
Activity [10]: > 10%
solubility thermodynamic [11]: > 500 µM
Activity (Homo sapiens [12]): > 10%
Activity [13]: > 10%
fraction unbound [14]: 0.51
microsomal CLint [15]: < 4 µL/min/mg
CL (Rattus norvegicus [16]): 81.2 mL/min/kg
Activity [17]: > 10%
Vd [18]: 74 L/kg
Papp A→B [19]: 5.1 ×10⁻⁶ cm/s

CC(C)N1CCN(C(=O)[C@H]2CC23CCN(C2CCOCC2)CC3)CC1
concentration at 1 h [20]: 180 nM
Tmax [21]: 6 h
bioavailability [22]: 99%
concentration at 1 h [23]: 34 nM
CL (Rattus norvegicus [24]): 16.4 mL/min/kg
inhibition (Rattus norvegicus [25]): 62%
Activity [2]: > 10%
Activity [3]: > 10%
microsomal CLint [4]: 7 µL/min/mg
Vd [26]: 34.6 L/kg
Cmax [27]: 71 nM
Activity [5]: > 10%
Activity [6]: > 10%
EC50 [28]: > 300000 nM
Activity [29]: > 10%
Activity [7]: > 10%
fraction unbound [30]: 0.87
half-life [31]: 15 h
IC50 (Histamine H3 receptor [8]): 8.3 nM
Activity (Homo sapiens [9]): > 10%
Drug uptake (Brain): 540 nmol/kg
Activity [10]: > 10%
Activity (Salmonella typhimurium): Non-toxic
solubility thermodynamic [11]: > 500 µM
dose excreted at 24 h [32]: 14%
Activity (Homo sapiens [12]): > 10%
Activity (Mus musculus): Active
Ki (Histamine H3 receptor [33]): 0.8 nM
Activity [13]: > 10%
logD [34]: -0.26
clearance [35]: 53 mL/min/kg
microsomal CLint [15]: < 4 µL/min/mg
half-life [36]: 25.3 h
Activity [17]: > 10%
Papp A→B [19]: 13 ×10⁻⁶ cm/s

CC(C)N1CCN(C(=O)C2CC3(CCN(C4CCOCC4)CC3)C2)CC1
Vd [37]: 64 L/kg
CL (Rattus norvegicus [38]): 78 mL/min/kg
microsomal CLint [4]: < 4 µL/min/mg
IC50 (Histamine H3 receptor [8]): 1.7 nM
solubility thermodynamic [11]: > 500 µM
half-life [39]: 11.7 h
Ki (Histamine H3 receptor [33]): 0.3 nM
logD [34]: -0.74
microsomal CLint [15]: < 4 µL/min/mg
Papp A→B [19]: 3.6 ×10⁻⁶ cm/s
